Results of several laboratories.
Compare with care: the assays were run in different laboratories.

Structure (SMILES)	tested on	assay	system	setting	measurement	result
CC1=C2C[C@H]3[C@@H](CC[C@@H]4C[C@H](NS(C)(=O)=O)CC[C@@]43C)[C@@H]2CC[C@@]2(C1)O[C@@H]1C[C@H](C)CN[C@H]1[C@H]2C	MB002	cell growth or viability		7 days	IC50	> 10 µM
O=C(O)c1cc(Cl)ccc1-c1ccc(Cl)cc1C(=O)Nc1ccc2c(c1)Cc1ccccc1-2	Trypanosoma brucei	parasite growth, resazurin		72 h	EC50	28.5 µM
C#Cc1ccc(/C=C/c2nc3ccccc3c(=O)n2-c2cccc(O)c2)cc1	Enterococcus faecium	microbial growth, broth dilution	NCTC7171		MIC	32 µg/mL
COC(=O)c1cc(-c2cccc(NC(=S)NC3CCCCC3)c2)on1	Mycobacteroides chelonae	microbial growth, broth dilution	ATCC35752	48 h	MIC	> 64 µg/mL
O=c1c2ccccc2nc(/C=C/c2ccc([N+](=O)[O-])cc2)n1-c1ccccc1O	Enterococcus faecium	microbial growth, broth dilution	NCTC7171		MIC	> 128 µg/mL
Cc1ccc(-c2nc3ccc(C)cn3c2CC(=O)N(C)C)cc1	Mycobacteroides chelonae	microbial growth		72 h	MIC	> 50 µM
O=C(Nc1cccc(-c2cc(C(=O)O)no2)c1)Nc1ccc(Cl)c(Cl)c1	Mycobacteroides chelonae	microbial growth, broth dilution	ATCC35752	48 h	MIC	> 64 µg/mL
O=C(NOC[C@H](O)CO)c1ccc(F)c(F)c1Nc1ccc(I)cc1F	MB002	cell growth or viability		7 days	IC50	> 10 µM
CCCCCCNC(=S)Nc1cccc(-c2cc(C(=O)OC)no2)c1	Mycobacteroides chelonae	microbial growth, broth dilution	ATCC35752	48 h	MIC	> 64 µg/mL
CC(C)c1ccc(/C=C/c2nc3ccccc3c(=O)n2-c2cccc(O)c2)cc1	Enterococcus faecium	microbial growth, broth dilution	NCTC7171		MIC	> 128 µg/mL
COC(=O)c1cc(-c2cccc(NC(=O)Nc3cccc(F)c3)c2)on1	Mycobacteroides chelonae	microbial growth, broth dilution	ATCC35752	48 h	MIC	> 64 µg/mL
O=c1c2ccccc2nc(/C=C/c2ccco2)n1-c1cccc(O)c1	Enterococcus faecium	microbial growth, broth dilution	NCTC7171		MIC	> 128 µg/mL
